The source of these data is ChEMBL document CHEMBL4229494, “Novel tertiary sulfonamides as potent anti-cancer agents” (Bioorg Med Chem, 2018).

pEC50, pIC50: −log10 of the molar value. In brackets after ≈: the same amount, converted by molar mass.

Series [1] in a line: Inhibition of Wnt3A-induced Wnt transcription (unknown origin) expressed in HEK293 cells coexpressing TK-driven Rluc after 20 to 22 hrs by super-top flash reporter gene assay. Type of series: cell-based. The conditions noted are these: Homo sapiens. An outline of the steps:
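HEK-293 cells (DMEM, 10% FBS) were co-transfected with Super(8x)TOPflash, a Wnt3A expression vector and TK-driven Renilla luciferase. After 8 h at 37 °C, 5% CO2, cells were seeded at 25,000/well and treated at 1.6, 8, 40, 200, 1000 or 5000 nM, or with DMSO, for 20-22 h in triplicate. Firefly/Renilla luminescence was taken relative to DMSO, and IC50 was found by nonlinear regression.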
On the technique in general: Reporter assays use an easily measured gene product as a stand-in for the process of interest.

Series [2] has as its system MCF7. In words: Induction of apoptosis in human MCF7 cells after 24 hrs by caspase-Glo 3/7 reagent based luminescence assay. It counts as functional, cell-based. The conditions noted are these: MCF7, 24 h. The essentials: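 MCF-7 cells were plated at 25,000/well (DMEM, 10% FBS) and grown 24 h, then treated at 1.6 nM–5 µM or with DMSO for 24 h. Caspase 3/7 activity was read by Caspase-Glo 3/7 luminescence. Triplicate signals relative to DMSO were analysed by nonlinear regression.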

The test system of series [3] is MDA-MB-231. In words: Antiproliferative activity against human MDA-MB-231 cells after 24 hrs by SYBR green dye based fluorescence assay. Type of series: functional, cell-based. The note with it: MDA-MB-231, 24 h. The essentials:
(§1)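 Cells were plated at 500/well in DMEM/10% FBS and allowed to attach for 24 h at 37 °C, 5% CO2. They were then exposed to 1.6 nM–5 µM or DMSO. One plate was harvested every 24 h over 7 days and frozen at -20 °C. DNA was quantified by SYBR Green fluorescence (Ex495/Em535). Triplicate values relative to DMSO went to nonlinear regression for IC50.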

For series [4], the system named is MCF7. Briefly: Antiproliferative activity against human MCF7 cells after 24 hrs by SYBR green dye based fluorescence assay. Type of series: functional, cell-based. The conditions noted are these: MCF7, 24 h. An outline of the steps: as §1
The nature of series [5]: Solubility of the compound. It counts as physicochemical.
Series [6] in a line: Lipophilicity, log D of the compound at pH 3. It counts as physicochemical. The note with it: buffer.
Series [7] is described as follows: Lipophilicity, log D of the compound at pH 7. It counts as physicochemical. The conditions noted are these: buffer.
For series [8], the system named is MDA-MB-231. Briefly: Antitumor activity against human MDA-MB-231 cells xenografted in athymic nude mouse assessed as decrease in tumor volume at 5 mg/kg, ip administered per week for 16 days relative to control. Also noted: scale not given: the % may be the effect or the level left. Type of series: functional.

In the case of `O=C1CCCN1c1ccc(S(=O)(=O)N2CCCCC2)cc1`, the pIC50 in series [1] was less than 5.30.

`O=C1CCCN1c1ccc(S(=O)(=O)N2CCc3ccccc3C2)cc1` showed a pIC50 in series [1] of 6.20.

On to `O=C1CCCCN1c1ccc(S(=O)(=O)N2CCCc3ccccc32)cc1`, for which the pIC50 in series [1] was less than 5.30.

`COc1ccc2c(c1)N(C)CCN2S(=O)(=O)c1ccc(N2CCCC2=O)cc1`: the pEC50 in series [2] is 7.34. Further, the pIC50 was 7.77 in series [1], 7.85 in series [3] and 7.85 in series [4]. Moreover, in series [5], the solubility came out at 69.6 µM (≈ 27.9 µg/mL). Further, the logD in series [6] came to 2.9; in series [7], 3.

On to `O=C1CCCN1c1ccc(S(=O)(=O)N2CCCc3ncccc32)cc1`, for which the pIC50 in series [1] was less than 5.30.

For the compound `O=C1CCCN1c1ccc(S(=O)(=O)N2CCNc3ccccc32)cc1`, the pIC50 in series [1] is less than 5.30.

`CC(=O)N(C)c1ccc(S(=O)(=O)N2CCCc3ccccc32)cc1` showed a pIC50 in series [1] of less than 5.30.

As to `O=C1CCCN1c1ccc(S(=O)(=O)N2CCOc3ccccc32)cc1`, the pIC50 in series [1] is 8.00. In series [5], this compound gave a solubility of 26.6 µM (≈ 9.53 µg/mL). Also, the logD in series [6] and in series [7] was 1.7 each time.

Consider `CN1CCN(S(=O)(=O)c2ccc(N3CCC=N3)cc2)c2ccccc21`, for which, in series [2], the pEC50 is 8.30. For the same compound, the figures for the negative logarithm of the IC50 (pIC50) in series [1], in series [3] and in series [4] were 7.74, 7.89 and 8.15, respectively.

With `O=C1CCCN1c1ccc(S(=O)(=O)N2CCc3ccccc32)cc1`, in series [1], the pIC50 is less than 5.30.

In the case of `O=C1CCCN1c1ccc(S(=O)(=O)N2CCCc3ccccc32)cc1`, the pEC50 in series [2] is 7.64. The pIC50 in series [1] was 7.60; in series [3], 7.82; in series [4], 7.77. The concentration in solution in series [5] (solubility) was 7.8 µM (≈ 2.78 µg/mL). Also, the logD in series [6] and in series [7] was 2.5 each time.

Consider `CC(C)(C)c1ccc2c(c1)CCCN2S(=O)(=O)c1ccc(N2CCCC2=O)cc1`, for which the pEC50 in series [2] is 6.51. Besides, the pIC50 was 6.18 in series [1], 6.22 in series [3] and 6.50 in series [4].

For `O=S(=O)(c1ccc(-n2cccn2)cc1)N1CCCc2ccccc21`, the pIC50 in series [1] was 5.78.

In the case of `O=C1CCCN1c1ccc(S(=O)(=O)N2CCN(CCO)c3ccccc32)cc1`, in series [1], the pIC50 is less than 5.30.

For the compound `O=C1CCCN1c1ccc(S(=O)(=O)Nc2cccc3ccccc23)cc1`, the pIC50 in series [1] is less than 5.30.

With `CCCN(c1ccccc1)S(=O)(=O)c1ccc(N2CCCC2=O)cc1`, the pEC50 in series [2] was less than 5.30. In addition, the pIC50 in series [1], in series [3] and in series [4] was less than 5.30 throughout.

Consider `O=C1CCCN1c1ccc(S(=O)(=O)N2CCCC3CCCCC32)cc1` (configuration not stated), for which the pIC50 in series [1] is less than 5.30.

The compound `COc1ccc2c(c1)CCCN2S(=O)(=O)c1ccc(N2CCCC2=O)cc1` gave a pEC50 in series [2] of 7.80. Moreover, the results for the pIC50 in series [1], in series [3] and in series [4] were 8.22, 7.70 and 7.60, respectively.

In turn, `O=S(=O)(c1ccc(-n2cncn2)cc1)N1CCCc2ccccc21` gave a pEC50 in series [2] of less than 5.30. Also, the pIC50 in series [1], in series [3] and in series [4] was less than 5.30 in each case.

Take `CN1CCN(S(=O)(=O)c2ccc(N3CCCC3)cc2)c2ccccc21`: the pEC50 in series [2] is 8.22. For the same compound, the pIC50 was 8.15 in series [1], 7.80 in series [3] and 8.40 in series [4].

As for `O=C1CCCN1c1ccc(S(=O)(=O)N2CCCc3cc(C(F)(F)F)ccc32)cc1`, in series [1], the pIC50 is 7.27.

Consider `O=C1CCCN1c1ccc(S(=O)(=O)N2CCCc3cc(Cl)ccc32)cc1`, for which the pIC50 in series [1] was 7.89. In addition, the solubility in series [5] was found to be 2.9 µM (≈ 1.13 µg/mL). In addition, the logD in series [6] and in series [7] was 3.1 in each case.

In the case of `Cc1ccc2c(c1)CCCN2S(=O)(=O)c1ccc(N2CCCC2=O)cc1`, the pEC50 in series [2] was 7.21. In addition, the pIC50 in series [1] was 8.15; in series [3], 7.77; in series [4], 7.82.

`O=S(=O)(c1ccc(N2CCCC2)cc1)N1CCCc2ccccc21`: the pIC50 in series [1] was 7.70. This compound also registered a solubility in series [5] of less than 0.5 µM. Further, the logD came out at 3.6 in series [6] and 3.7 in series [7].

As for `O=S(=O)(c1ccc(N2CCC=N2)cc1)N1CCCc2ccccc21`, the pIC50 in series [1] is 7.82. Further, the concentration in solution in series [5] (solubility) came to 19 µM (≈ 6.49 µg/mL). The logD in series [6] turned out to be 1.5; in series [7] it was 2.9.

`O=C1CCCN1c1ccc(C(=O)N2CCCc3ccccc32)cc1` showed a pIC50 in series [1] of less than 5.30.

On to `CC1CN(C)c2ccccc2N1S(=O)(=O)c1ccc(N2CCCC2=O)cc1` (racemic), for which the pIC50 in series [1] was 8.05. Moreover, the solubility in series [5] was determined as 23.1 µM (≈ 8.9 µg/mL). Besides, the logD in series [6] turned out to be 3.3; in series [7], 3.6.

For `CC1CCc2ccccc2N1S(=O)(=O)c1ccc(N2CCCC2=O)cc1` (racemic), the pIC50 in series [1] is 7.96.

For the compound `COc1cccc2c1C(=O)c1c(O)c3c(c(O)c1C2=O)C[C@@](O)(C(=O)CO)C[C@@H]3O[C@H]1C[C@H](N)[C@H](O)[C@H](C)O1` [DOXORUBICIN], in series [8], the Activity is recorded as 84.3%.

As usually defined, the pIC50 is the negative decadic logarithm of the IC50, by convention in mol/L. One may read the pEC50 as −log10 of the EC50, conventionally taken in molar units. As a reminder, the solubility is how much of the substance goes into solution per volume. Usually logD stands for the decadic logarithm of the distribution of all forms, ionised or not, between an organic phase and buffer at a given pH.
